Data from ChEMBL document CHEMBL3861956, “Lignans from the Australian Endemic Plant Austrobaileya scandens” (J Nat Prod, 2016).
Values belong to the molecule of their own block, whether it stands above or below them.

Tests used:
[1] = Antiproliferative activity against human PC3 cells at 10 uM after 72 hrs by Alamar Blue assay relative to control; conditions: PC-3, 72 h
[2] = Antiproliferative activity against human PC3 cells after 72 hrs by Alamar Blue assay; conditions: PC-3, 72 h
[3] = Cell cycle arrest in human PC3 cells assessed as accumulation at S phase at 0.1 uM after 24 hrs by propidium iodide staining-based flow cytometric method (reference value: 15.8 +/- 0.3%); format: functional; conditions: PC-3
Method in brief: (§1)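 PC3 cells exposed 24 h to 0 (DMSO only), 0.1, 0.3 or 1 μM. Cells collected, washed in ice-cold PBS, fixed in 70% EtOH at −20 °C for 16 h. Stained 20 min at room temperature with 0.1% Triton X-100, 0.2 mg RNaseA and 2 μL PI (1 mg/mL) in 1 mL, then flow cytometry. Phase distribution fitted by ModFit.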

[4] = Cell cycle arrest in human PC3 cells assessed as accumulation at S phase at 1 uM after 24 hrs by propidium iodide staining-based flow cytometric method (reference value: 15.8 +/- 0.3%); format: functional; conditions: PC-3
Method in brief: as §1

[5] = Cell cycle arrest in human PC3 cells assessed as accumulation at S phase at 0.3 uM after 24 hrs by propidium iodide staining-based flow cytometric method (reference value: 15.8 +/- 0.3%); format: functional; conditions: PC-3
Method in brief: as §1

[6] = tested on: PC-3; test: Induction of apoptosis in human PC3 cells assessed as appearance of aggregated mitochondrial texture after 72 hrs by Hoechst 33342/mitotracker deep red/cellmask plasma membrane probe-based fluorescence microscopy; format: functional, cell-based
Method in brief: (§2)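 PC3 cells seeded at 2000/well onto compound, grown 72 h at 37 °C, 5% CO2. Stained 30 min at 37 °C with Hoechst 33342 (1/1000), 1 μM MitoTracker Deep Red and CellMask plasma membrane (1/1000), then PBS wash. Automated wide-field imaging at 20×, 25 fields/well. Nuclei segmented by Hoechst, cytoplasm by CellMask, border cells excluded. Results normalized to DMSO; at least two experiments.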

[7] = Cell cycle arrest in human PC3 cells assessed as accumulation at G0/G1 phase at 1 uM after 24 hrs by propidium iodide staining-based flow cytometric method (reference value: 75.3 +/- 1.8%); format: functional; conditions: PC-3
Method in brief: as §1

[8] = Cell cycle arrest in human PC3 cells assessed as accumulation at G2/M phase at 1 uM after 24 hrs by propidium iodide staining-based flow cytometric method (reference value: 8.9 +/- 1.5%); format: functional; conditions: PC-3
Method in brief: as §1

[9] = Cell cycle arrest in human PC3 cells assessed as accumulation at G2/M phase at 0.3 uM after 24 hrs by propidium iodide staining-based flow cytometric method (reference value: 8.9 +/- 1.5%); format: functional; conditions: PC-3
Method in brief: as §1

[10] = tested on: PC-3; test: Induction of apoptosis in human PC3 cells assessed as increase in cell size after 72 hrs by Hoechst 33342/mitotracker deep red/cellmask plasma membrane probe-based fluorescence microscopy; format: functional
Method in brief: as §2

[11] = tested on: PC-3; test: Induction of apoptosis in human PC3 cells assessed as increase in nuclear intensity after 72 hrs by Hoechst 33342/mitotracker deep red/cellmask plasma membrane probe-based fluorescence microscopy; format: functional, cell-based
Method in brief: as §2

[12] = tested on: PC-3; test: Induction of apoptosis in human PC3 cells assessed as increase in cell area after 72 hrs by Hoechst 33342/mitotracker deep red/cellmask plasma membrane probe-based fluorescence microscopy; format: functional
Method in brief: as §2

[13] = Cell cycle arrest in human PC3 cells assessed as accumulation at G0/G1 phase at 0.1 uM after 24 hrs by propidium iodide staining-based flow cytometric method (reference value: 75.3 +/- 1.8%); format: functional; conditions: PC-3
Method in brief: as §1

[14] = tested on: PC-3; test: Induction of apoptosis in human PC3 cells assessed as appearance of rounded cells after 72 hrs by Hoechst 33342/mitotracker deep red/cellmask plasma membrane probe-based fluorescence microscopy; format: functional, cell-based
Method in brief: as §2

[15] = tested on: PC-3; test: Induction of apoptosis in human PC3 cells assessed as increase in mitochondrial intensity after 72 hrs by Hoechst 33342/mitotracker deep red/cellmask plasma membrane probe-based fluorescence microscopy; format: functional, cell-based
Method in brief: as §2

[16] = tested on: PC-3; test: Induction of apoptosis in human PC3 cells assessed as chromatin condensation after 72 hrs by Hoechst 33342/mitotracker deep red/cellmask plasma membrane probe-based fluorescence microscopy; format: functional, cell-based
Method in brief: as §2

[17] = Cell cycle arrest in human PC3 cells assessed as accumulation at G0/G1 phase at 0.3 uM after 24 hrs by propidium iodide staining-based flow cytometric method (reference value: 75.3 +/- 1.8%); format: functional; conditions: PC-3
Method in brief: as §1

[18] = Cell cycle arrest in human PC3 cells assessed as accumulation at G2/M phase at 0.1 uM after 24 hrs by propidium iodide staining-based flow cytometric method (reference value: 8.9 +/- 1.5%); format: functional; conditions: PC-3
Method in brief: as §1

[19] = tested on: PC-3; test: Induction of apoptosis in human PC3 cells assessed as increase in mitochondrial area after 72 hrs by Hoechst 33342/mitotracker deep red/cellmask plasma membrane probe-based fluorescence microscopy; format: functional, cell-based
Method in brief: as §2

Compound: C[C@H](Cc1ccc2c(c1)OCO2)[C@H](C)Cc1ccc2c(c1)OCO2
inhibition at 10 µM [1]: 27%

Compound: COc1cc([C@@H]2O[C@H](c3ccc4c(c3)OCO4)[C@@H](C)[C@@H]2C)ccc1O
IC50 [2]: 5.11 µM

Compound: C[C@H]1[C@H](C)C(=O)O[C@@H]1c1ccc2c(c1)OCO2
inhibition at 10 µM [1]: 15%

Compound: COc1cc([C@@H]2c3cc4c(c(OC)c3C[C@H]3COC(=O)[C@@H]32)OCO4)cc(OC)c1OC
IC50 [2]: 0.016 µM

Compound: COc1cc([C@@H]2c3cc4c(cc3C[C@H]3COC(=O)[C@@H]32)OCO4)cc(OC)c1OC [DESOXYPODOPHYLLOTOXIN]
IC50 [2]: 0.018 µM

Compound: CC(=O)O[C@H]1C(=O)[C@@]2(C)[C@H]([C@H](OC(=O)c3ccccc3)[C@]3(O)C[C@H](OC(=O)[C@H](O)[C@@H](NC(=O)c4ccccc4)c4ccccc4)C(C)=C1C3(C)C)[C@]1(OC(C)=O)CO[C@@H]1C[C@@H]2O [PACLITAXEL]
IC50 [2]: 0.002 µM

Further lines, with some results ahead:

IC50 [2]: 0.823 µM
Compound: COc1cc([C@@H]2c3cc4c(cc3C[C@@H](C)[C@@H]2C)OCO4)cc(OC)c1OC

IC50 [2]: 2.06 µM
Compound: COc1cc([C@@H]2c3cc4c(cc3C[C@@H](C)[C@@H]2C)OCO4)cc2c1OCO2

IC50 [2]: 1.63 µM
Compound: COc1cc([C@@H]2c3cc4c(cc3C[C@@H](C)[C@@H]2C(=O)O)OCO4)cc2c1OCO2

IC50 [2]: 0.05 µM
Compound: COc1cc([C@@H]2c3cc4c(cc3C[C@H]3COC(=O)[C@@H]32)OCO4)cc2c1OCO2 [AUSTROBAILIGNAN 1]

IC50 [2]: 0.047 µM
Compound: COc1cc([C@@H]2c3cc4c(c(OC)c3C[C@H]3COC(=O)[C@@H]32)OCO4)cc2c1OCO2

IC50 [2]: 6.36 µM
Compound: COc1cc(C(c2ccc(O)c(OC)c2)[C@@H](C)[C@H](C)CO)ccc1O

IC50 [2]: 1.91 µM
Compound: COc1cc(C(=O)O[C@@H](c2ccc3c(c2)OCO3)[C@H](C)C(C)=O)ccc1O
Activity [3]: 27.5%
Activity [4]: 35.1%
Activity [5]: 32.2%
Activity [6]: Dose-dependent effect
Activity [7]: 61.1%
Activity [8]: 3.8%
Activity [9]: 4.4%
Activity [10]: Dose-dependent effect
Activity [11]: Dose-dependent effect
Activity [12]: Dose-dependent effect
Activity [13]: 62.6%
Activity [14]: Dose-dependent effect
Activity [15]: Dose-dependent effect
Activity [16]: Dose-dependent effect
Activity [17]: 63.4%
Activity [18]: 9.9%
Activity [19]: Dose-dependent effect
